From PubChem BioAssay
Compounds with a hit are over-represented: about 3.5% of the library has one in this group of screens.
MrgX1 antagonist: antagonists of human MrgX1 receptor. MRGX1-HEK293 calcium flux, Fluo-4, BAM8-22 antagonism; stronger effect = lower value. B-score at 10 µM. AID 588676. 310,000 compounds, 1.3% hits;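 active = calcium-response B-score plate-corrected more than 3 library SD below zero, starting fluorescence within 5 deviations, no agonist response on first addition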;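 note: peak minus trough fluorescence over baseline after final BAM8-22 challenge near maximal dose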
Target sequence (Q96LB2 whole entry, looked up): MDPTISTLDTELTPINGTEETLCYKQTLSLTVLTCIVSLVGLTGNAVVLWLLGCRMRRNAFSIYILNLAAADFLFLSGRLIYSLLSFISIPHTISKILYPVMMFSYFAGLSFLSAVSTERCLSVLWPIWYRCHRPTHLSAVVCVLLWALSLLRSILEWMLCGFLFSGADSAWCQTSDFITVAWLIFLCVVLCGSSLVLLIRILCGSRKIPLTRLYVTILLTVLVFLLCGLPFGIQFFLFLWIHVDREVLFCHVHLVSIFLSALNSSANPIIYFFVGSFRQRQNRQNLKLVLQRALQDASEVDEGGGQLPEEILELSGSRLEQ
RGS4 block: inhibitors of human RGS4 | HEK293 M3R/RGS4 inducible, Fluo-4 calcium flux; stronger effect = higher value; triggered by carbachol at its EC20 | B-score at 10 µM | 310,000 compounds, 0.45% hits | AID 463165;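 active = B-score, a plate-corrected calcium signal, over three deviations above library mean, with baseline fluorescence within five deviations of library mean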;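 note: RGS4 expression induced by doxycycline in cells with stable M3 receptor; B-score is computed from the integrated fluorescence ratio over baseline after carbachol; higher B-score means a larger calcium signal and so more RGS4 inhibition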
Target sequence (P49798 whole entry, looked up): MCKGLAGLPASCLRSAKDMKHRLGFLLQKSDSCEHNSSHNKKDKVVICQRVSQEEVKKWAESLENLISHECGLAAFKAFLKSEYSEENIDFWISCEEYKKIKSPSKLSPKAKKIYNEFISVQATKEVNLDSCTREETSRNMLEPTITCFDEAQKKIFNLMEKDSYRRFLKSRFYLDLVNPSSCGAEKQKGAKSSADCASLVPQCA
MrgX1 agonist: activates human MrgX1 receptor signaling; B-score at 10 µM; 310,000 compounds, 0.44% hits; MrgX1-HEK293 cells, Fluo-4 calcium fluorescence, agonist mode; stronger effect = higher value; Q96LB2;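 active = calcium response B-score plate-corrected fluorescence ratio at least 3 library SD, with starting fluorescence B-score inside 5 SD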
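Material: MrgX1-expressing HEK293 cells / Dosing: compound as first of three additions / Incubation: overnight seeding, then 1 h dark dye loading / Signal: Fluo-4 NW calcium fluorescence / Evaluation: B-scored fluorescence response ratio / Benchmarks: positive and negative control wells on each plate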
RGS4 pot: RGS4 potentiation or activation; HEK293 M3R/inducible RGS4, carbachol calcium flux Fluo4; stronger effect = lower value; B-score at 10 µM; 310,000 compounds, 0.92% hits;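 active = B-score of the integrated calcium signal more than 4 SD below the library mean, with starting fluorescence not abnormally high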;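 note: negative B-score means reduced calcium response which marks RGS4 activation or potentiation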
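test system = HEK293 cells with stable M3R and inducible RGS4 | schedule = recording 10 s baseline at 1 Hz, 100 s post-agonist | technique = Fluo4-AM (2 µM) calcium-flux fluorescence, kinetic read | measure = Agonist-evoked peak-minus-minimum fluorescence over baseline, integrated ratio, B score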
MrgX1 PAM: human MrgX1 positive allosteric modulation, primary screen. MrgX1-HEK293, Fluo-4 calcium flux, FDSS; stronger effect = higher value. B-score at 10 µM. 310,000 compounds, 0.63% hits. AID 588675;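 active = plate-corrected calcium response at least 3 library SD above typical, normal starting fluorescence, not activating the receptor alone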;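 note: compound read alongside a low EC10 to EC30 dose of BAM8-22 agonist; peak minus trough fluorescence over baseline measured at the second addition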
The depositor's hits bear a star; i = inactive; · = no result given.

SMILES	MrgX1 antagonist	RGS4 block	MrgX1 agonist	RGS4 pot	MrgX1 PAM
O=C1c2ccccc2CC1(Cc1ccccc1)Cc1ccccc1	i	i	i	-7.1*	i
COc1cc(OC)cc(C(=O)NCC2CCCN(Cc3ccc(SC)cc3)C2)c1 (configuration not stated)	i	i	i	i	i
CCOc1cc(/C=C2\SC(=S)N(NS(=O)(=O)c3ccccc3)C2=O)ccc1O	i	i	34*	i	i
C/C(CCN1CCc2nc(-c3ccccc3)c(-c3ccccc3)cc2C1)=N\O[C@@H](C)c1cn([C@H](CO)Cc2ccccc2)nn1	i	i	i	-8.9*	i
Cc1ccnc(NS(=O)(=O)c2ccc(NC(=O)Cc3ccccc3)cc2)n1	i	i	i	i	i
CNc1ccc(Br)cc(C(=O)/C=C/c2cccc(OC)c2OC)c1=O	-4.8*	i	i	i	i
NC(=O)C1CCN(C2=C(Cl)C(=O)c3ccccc3C2=O)CC1	i	i	30*	i	i
c1ccc(OCCCN2CCCC2)cc1	i	i	i	i	i
O=Cc1cc(Br)c(OC(=O)N2CCOCC2)c(Br)c1	i	i	27*	i	i
Cc1nc2scc(C)n2c(=O)c1S(=O)(=O)Nc1ccc(OC(F)(F)F)cc1	i	i	i	i	i
COc1ccc(C(=O)NNC(=S)NC(=O)c2ccc(F)cc2)cc1Br	i	i	i	i	i
CC1(C)CC(=O)C(C=Nc2ccccc2Sc2ccccc2)=C(O)C1	i	i	i	-8.8*	i
Cn1c(N)c(-c2ccccc2)c2ccc([N+](=O)[O-])cc2c1=O	i	i	30*	i	i
C/C(=N\NC(=O)c1ccco1)c1ccc(NC(=O)C(F)(F)F)cc1	·	i	·	i	·
CCC(=O)NC(c1cccc([N+](=O)[O-])c1)c1c(OC(C)=O)ccc2ccccc12 (configuration not stated)	i	i	i	i	i
CCCc1cc(-c2nc(N)ncc2-c2ccc3c(c2)OCCCO3)c(O)cc1OC	i	i	i	-9.2*	i
CC(=O)c1cccc(NC(=O)c2ccccc2N(Cc2ccccc2)S(C)(=O)=O)c1	i	i	i	i	i
c1cc2c3c(cccc3c1)NC1(CCC3(CC1)Nc1cccc4cccc(c14)N3)N2	i	i	i	-8.2*	7*
COc1ccc(CNC(=O)[C@H](C)NC(=O)N2CCn3c2nc2ccccc23)cc1	i	i	i	i	i
O=S(=O)(c1cc(Cl)c(Cl)cc1Cl)N1CCN2CCCC2C1 (configuration not stated)	i	i	i	i	i
Cc1cc(/C=N/n2cnnc2)c(C)n1-c1ccc(OCc2ccc(Cl)cc2Cl)cc1	i	i	i	-8.3*	i
CN1CCN(CC#CCn2c3ccccc3c3ccccc32)CC1	i	i	i	-7.1*	i
O=C(COc1ccc(Cl)cc1)NCc1nnc(SCC(=O)NC2CCCC2)o1	-6.4*	i	i	i	i
O=C(NCCC(=O)N(CCc1ccccc1)Cc1ccccc1)c1ccc(Br)cc1	i	i	i	i	i
CCC(O)C1CCN(C(=O)c2cc(COc3ccc(F)cc3F)on2)CC1 (configuration not stated)	i	i	i	i	i
SMILES	MrgX1 antagonist	RGS4 block	MrgX1 agonist	RGS4 pot	MrgX1 PAM
Cn1c(=O)c(=O)n(C)c2cc([N+](=O)[O-])c(N3CCOCC3)cc21	i	i	i	i	i
Cc1ccccc1-c1nc(CS(=O)(=O)CC(=O)N2CCN(C)CC2)c(C)o1	i	i	i	i	i
COc1ccc(O)c(/C=C2/SC(=S)N(Cc3ccccc3)C2=O)c1	-5.1*	i	i	i	i
O=C(CC1CCCCC1)NC1CCCC1	i	i	i	i	i
CCn1c(-c2cc(-c3ccc(C)c(C)c3)nc3ccccc23)n[nH]c1=S	i	i	i	i	i
Cn1c(Cc2cccs2)nnc1SCC(=O)Nc1ccc(F)cc1F	i	i	i	i	i
COc1ccc(NC(=S)N(Cc2ccc(Cl)cc2)Cc2ccc(C(=O)O)cc2)cc1Cl	-4.6*	i	i	i	i
Nc1ccccc1C(=O)NC1CCCNC1=O (configuration not stated)	i	i	i	i	i
CC[n+]1c(/C=C/N(C)c2ccccc2)oc2ccc(F)cc21	-4.7*	i	i	i	i
CCNc1nc(SCc2ccccc2)nc(N2CCOCC2)n1	i	·	i	·	i
CCOC(=O)SC1=N/C(=C\c2ccc(N(C)C)cc2)C(=O)S1	i	i	i	i	7.8*
Brc1ccc(Nc2nc(-c3cccnc3)cs2)cc1	i	i	i	i	i
O=C(NCCCn1ccnc1)/C(=C\c1ccc(Br)cc1)NC(=O)c1ccccc1	i	i	i	i	i
Cc1[nH]n(-c2ccccc2)c(=O)c1C=Nc1ccc(S(N)(=O)=O)cc1	i	i	i	i	i
CC(C)(C)c1ccc(S(=O)(=O)N2CCCCC2)cc1	i	i	i	i	i
COCc1c(Br)c(C)nc(OCC(=O)N/N=C/c2cc(C)n(-c3ccc([N+](=O)[O-])cc3)c2C)c1C#N	i	i	i	-7.9*	i
Cc1ccc(S(=O)(=O)CCN2CCC(n3cccc3)CC2)cc1	i	i	i	i	i
COc1ccc(-c2oc3ccccc3c2C(=O)OCc2ccccc2)cc1	i	i	i	i	8.1*
CC(=O)Nc1cccc(C(=O)OCC(=O)Nc2c(C)nn(-c3ccccc3)c2C)c1	i	i	i	i	i
CC(=O)c1ccc(OCC(=O)NC2CCS(=O)(=O)C2)cc1 (configuration not stated)	i	i	i	i	i
COc1ccccc1CCn1cnc2c3cc(C)ccc3n(C)c2c1=O	i	i	i	-7*	i
Cc1ccc(C)c(S(=O)(=O)N2CCCC2CNC(=O)C(=O)NCc2ccccc2C)c1 (configuration not stated)	i	i	i	i	i
CCCCCc1c2c(cc(O)c1C(=O)O)OC(=O)c1c(cc(OC)cc1C(=O)CCCC)O2	-7.9*	i	i	-7*	i
O=C(Nc1ccc(C(=O)O)cc1)/C(=C\C=C\c1ccccc1)NC(=O)c1ccccc1Br	i	i	i	-7.7*	i
N#C/C(=C\c1ccc([N+](=O)[O-])o1)c1nc2ccccc2[nH]1	-4.5*	i	i	i	i
